This note sets out measurements from ChEMBL document CHEMBL5653606 (J Pharmacol Exp Ther, 2011).

Data set [1] has as its system Mus musculus. Description: In vivo inhibition of rhodamine-azide tagged FAAH expressed in mouse brain at 10 mg/kg, po by CC-ABPP method based in-gel fluorescence scanning analysis. The class given is functional, organism-based.
Data set [2] addresses T1, Fatty-acid amide hydrolase 1 (Homo sapiens, UniProt O00519).
T1 sequence (O00519 whole entry): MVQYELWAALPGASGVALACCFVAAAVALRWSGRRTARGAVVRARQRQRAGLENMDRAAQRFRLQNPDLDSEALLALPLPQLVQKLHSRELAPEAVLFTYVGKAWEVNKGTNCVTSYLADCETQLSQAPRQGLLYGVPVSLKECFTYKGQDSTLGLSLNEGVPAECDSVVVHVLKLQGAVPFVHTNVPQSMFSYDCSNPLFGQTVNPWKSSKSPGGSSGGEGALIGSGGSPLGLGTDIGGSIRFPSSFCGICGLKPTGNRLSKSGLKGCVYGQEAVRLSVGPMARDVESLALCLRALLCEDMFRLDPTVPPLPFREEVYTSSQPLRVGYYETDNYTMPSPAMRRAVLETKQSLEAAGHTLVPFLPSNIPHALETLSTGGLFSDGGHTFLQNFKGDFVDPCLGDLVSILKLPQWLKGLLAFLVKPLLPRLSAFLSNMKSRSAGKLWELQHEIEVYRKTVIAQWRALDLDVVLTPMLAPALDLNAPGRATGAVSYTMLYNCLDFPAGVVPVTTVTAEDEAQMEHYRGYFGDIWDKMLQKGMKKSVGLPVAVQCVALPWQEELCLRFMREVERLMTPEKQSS
Nature of the data set: Inhibition of human FAAH assessed as kinact/Ki ratio incubated for 30 min in presence of glutamate dehydrogenase by 384-well format microplate reader assay.

For data set [3], the system named is Mus musculus. Nature of the data set: Antinociceptive activity in C57BL6/J mouse assessed as effect in body temperature at 1 to 10 mg/kg, po administered for 4 hrs. The class given is functional, organism-based. Conditions: dose 1-10 mg/kg. The method in brief:
(§1)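 Male C57BL/6J mice, 7 weeks old, n = 8/group, dosed orally at 1 or 10 mg/kg in PEG 300 (4 ml/kg). Tetrad tested 4 h postdose: locomotor activity, tail-immersion thermal nociception, catalepsy (assessed 60 s), body temperature. Means ± S.E.M. versus vehicle.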

For data set [4], the target named is T2, Fatty-acid amide hydrolase 1 (Mus musculus) (UniProt O08914).
T2 sequence (whole entry): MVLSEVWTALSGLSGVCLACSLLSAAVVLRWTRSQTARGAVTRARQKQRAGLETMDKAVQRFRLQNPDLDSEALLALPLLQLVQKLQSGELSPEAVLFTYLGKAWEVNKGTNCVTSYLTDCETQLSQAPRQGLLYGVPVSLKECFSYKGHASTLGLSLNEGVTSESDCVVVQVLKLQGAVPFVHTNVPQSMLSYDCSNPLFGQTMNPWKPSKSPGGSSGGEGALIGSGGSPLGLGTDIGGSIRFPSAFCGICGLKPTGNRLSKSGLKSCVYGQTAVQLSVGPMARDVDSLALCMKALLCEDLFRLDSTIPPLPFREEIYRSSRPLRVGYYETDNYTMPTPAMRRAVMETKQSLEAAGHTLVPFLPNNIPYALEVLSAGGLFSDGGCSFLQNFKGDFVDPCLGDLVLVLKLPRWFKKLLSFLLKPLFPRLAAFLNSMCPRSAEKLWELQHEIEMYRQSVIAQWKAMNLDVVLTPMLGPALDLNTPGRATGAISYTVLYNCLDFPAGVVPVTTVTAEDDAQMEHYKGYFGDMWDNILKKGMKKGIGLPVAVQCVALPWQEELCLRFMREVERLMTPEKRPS
Description: Inhibition of FAAH in mouse brain at 10 uM in presence of FP-rhodamine by competitive activity-based protein profiling method. The class given is tissue-based. Summed up: (§2)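 Competitive ABPP on human and mouse brain, liver and heart proteomes (membrane and soluble fractions), exposed to compound at 10 or 100 μM or to DMSO. Serine hydrolases were then labeled with FP-rhodamine. Gels were read by fluorescence scanning, and loss of band labeling (FAAH or other hydrolases by kDa) was judged.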

Data set [5] deals with Mus musculus. Description: Antinociceptive activity in C57BL6/J mouse assessed as thermal tail immersion at 1 to 10 mg/kg, po administered for 4 hrs. Conditions: dose 1-10 mg/kg. The class given is functional, organism-based. Summed up: as §1
Data set [6] concerns Mus musculus. Description: Antinociceptive activity in C57BL6/J mouse assessed as increased tail withdrawal latency at 1 to 10 mg/kg, po administered for 4 hrs. The class given is functional, organism-based. Conditions: dose 1-10 mg/kg. Summed up: as §1
The test system of data set [7] is Rattus norvegicus. Nature of the data set: Antihyperalgesic activity in MIA induced Sprague-Dawley rat assessed as increased joint compression thresholds at 0.3 to 3 mg/kg, po administered for 1 day and measured after 2 to 4 hrs. The class given is functional, organism-based. Conditions: dose 0.3-3 mg/kg. The method in brief:
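Male Sprague-Dawley rats (220–270 g), isoflurane-anesthetized, given 2 mg MIA in 0.9% saline (50 μl) intra-articular into the knee. From day 14, oral dosing at 10 ml/kg once daily for 3 days in 4% 2-hydroxypropyl-β-cyclodextrin/1% ethanol in 0.01 M HCl. Celecoxib 30 mg/kg in 0.5% methylcellulose twice daily. Joint compression threshold by digital Randall-Selitto at 2 and 4 h postdose on days 1 and 3; n = 10/group.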

Data set [8] in a line: Plasma concentration in CFA induced Sprague-Dawley rat at 0.1 mg/kg, po by LC/MS analysis. The class given is ADME, organism-based. Conditions: in vivo.
The subject of data set [9] is Rattus norvegicus. Nature of the data set: Antihyperalgesic activity in CFA induced Sprague-Dawley rat assessed as inhibition of mechanical allodynia at 0.1 mg/kg, po measured for 4 hrs by von frey test. The class given is functional, organism-based. The method in brief:
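Male Sprague-Dawley rats (200–250 g) given 150 μl CFA (1 mg/ml in mineral oil) intraplantar in the hind paw. Mechanical paw withdrawal thresholds read with Von Frey hairs on day 5 postinjection. Dosed orally as nanocrystalline suspension in 2% polyvinylpyrrolidone/0.15% SDS in water, 10 ml/kg. PWTs taken 4 h postdose for dose-response, or at 1, 2, 4, 8, 24 h for time course.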

In data set [10] the target is T3, Fatty-acid amide hydrolase 1 (Homo sapiens) (UniProt O00519).
T3 sequence (whole entry): T1 sequence (O00519 whole entry)
Nature of the data set: Inhibition of FAAH in human brain at 10 uM in presence of FP-rhodamine by competitive activity-based protein profiling method. The class given is tissue-based. Summed up: as §2

Active and inactive are the calls of the source.

By IC50 is commonly meant the concentration at which inhibition is half-maximal. For `O=C(Nc1cccnn1)N1CCC(=Cc2cccc(Oc3ccc(C(F)(F)F)cn3)c2)CC1`, the inhibition result in data set [1], in data set [4] and in data set [10] was “Active” in each case. In addition, in data set [2], the IC50 is 10.7 nM. Further, the values for the Activity result in data set [3], in [5] and in data set [6] were “Non-Toxic”, “Toxic” and “Toxic”, respectively. Also, the result in data set [7] and in data set [9] was Active. This compound showed a concentration in data set [8] of 34.7 nM.
